Assays:
[1] = Cytotoxicity against human GI-CA-N cells after 72 hrs by MTT assay; assay type: cell-based
Summary of the method: (§1)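 Cell lines grown in RPMI 1640 with 10% heat-inactivated FCS, 2 mM glutamine and penicillin-streptomycin at 37 °C, 5% CO2. Seeded at 2 × 10^3 cells/well and exposed to a range of inhibitor concentrations (DMSO stocks) for 24, 48 or 72 h at 37 °C. MTT added for 4 h, formazan dissolved in DMSO, absorbance read at 540 nm; mean of triplicates.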

[2] = molecular target: T1, Disintegrin and metalloproteinase domain-containing protein 17 (Homo sapiens, UniProt P78536); conditions: for IC50: A2774; for inhibition: A2774, at 10 µM
[3] = molecular target: T2, Disintegrin and metalloproteinase domain-containing protein 10 (Homo sapiens, UniProt O14672); test: Inhibition of human recombinant ADAM10 by fluorometric assay
T2 sequence (O14672 whole entry): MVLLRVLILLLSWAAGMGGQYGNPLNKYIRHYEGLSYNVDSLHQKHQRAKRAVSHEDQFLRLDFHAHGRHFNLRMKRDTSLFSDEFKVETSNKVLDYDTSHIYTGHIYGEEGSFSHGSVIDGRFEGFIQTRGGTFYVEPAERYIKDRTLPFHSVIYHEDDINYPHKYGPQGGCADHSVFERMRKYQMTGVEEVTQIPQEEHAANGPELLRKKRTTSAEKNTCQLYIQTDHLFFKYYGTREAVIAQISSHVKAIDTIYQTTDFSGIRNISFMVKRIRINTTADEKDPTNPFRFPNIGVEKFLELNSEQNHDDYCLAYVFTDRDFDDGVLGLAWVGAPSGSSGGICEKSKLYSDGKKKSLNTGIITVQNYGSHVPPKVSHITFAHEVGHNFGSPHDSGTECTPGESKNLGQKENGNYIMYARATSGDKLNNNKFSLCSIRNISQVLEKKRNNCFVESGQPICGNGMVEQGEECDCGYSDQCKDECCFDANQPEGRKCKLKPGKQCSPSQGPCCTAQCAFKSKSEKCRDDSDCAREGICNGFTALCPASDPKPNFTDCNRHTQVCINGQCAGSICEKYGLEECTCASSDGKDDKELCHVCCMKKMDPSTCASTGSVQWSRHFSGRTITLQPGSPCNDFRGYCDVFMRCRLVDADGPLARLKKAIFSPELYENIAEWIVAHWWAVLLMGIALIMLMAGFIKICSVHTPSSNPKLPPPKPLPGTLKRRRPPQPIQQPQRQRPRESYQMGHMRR
Summary of the method: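 Recombinant human ADAM-10 (20 nM) preincubated with seven inhibitor concentrations for 1 h at 37 °C in Tris 25 mM, ZnCl2 25 μM, Brij-35 0.005%, pH 9. Fluorogenic substrate Mca-Lys-Pro-Leu-Gly-Leu-Dap(Dnp)-Ala-Arg-NH2 at 10 μM final. Fluorescence (ex 325/em 395 nm) monitored every 15 s for 20 min. IC50 from initial velocities versus inhibitor-free control; mean of three independent experiments in duplicate.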

[4] = molecular target: Matrix metalloproteinase-14 (Homo sapiens, UniProt P50281); test: Inhibition of human recombinant MMP14 by fluorometric assay
Summary of the method: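 Fluorogenic substrate Mca-Lys-Pro-Leu-Gly-Leu-Dap(Dnp)-Ala-Arg-NH2 (2 μM final). Enzymes: APMA-activated (2 mM, 2 h, 37 °C) pro-MMP-1 at 2.0 nM; MMP-14 catalytic domain at 1.0 nM. Each enzyme preincubated 4 h at 25 °C with seven inhibitor concentrations in Tris 50 mM pH 7.5, NaCl, CaCl2, Brij-35, 1% DMSO. Fluorescence (ex 325/em 395 nm) read every 15 s for 20 min.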

[5] = molecular target: 72 kDa type IV collagenase (Homo sapiens, UniProt P08253)
[6] = molecular target: T1, Disintegrin and metalloproteinase domain-containing protein 17; test: Inhibition of human recombinant ADAM17 by fluorometric assay
[7] = molecular target: T1, Disintegrin and metalloproteinase domain-containing protein 17; test: Inhibition of ADAM17 in human MCF7 cells assessed as inhibition of pervanadate-induced sALCAM release by ELISA; assay type: cell-based
[8] = tested on: MDA-MB-468; test: Cytotoxicity against human MDA-MB-468 cells after 72 hrs by MTT assay; assay type: cell-based; conditions: mda-mb-468, 72 h; summary of the method: as §1
[9] = tested on: SK-OV-3; test: Cytotoxicity against human SKOV3 cells after 72 hrs by MTT assay; assay type: cell-based; conditions: sk-ov-3, 72 h; summary of the method: as §1
[10] = Cytotoxicity against human A2774 cells after 72 hrs by MTT assay; assay type: cell-based; conditions: a2774, 72 h; summary of the method: as §1
[11] = molecular target: T1, Disintegrin and metalloproteinase domain-containing protein 17; test: Inhibition of ADAM17 in human MDA-MB-468 cells assessed as inhibition of EGF-induced sALCAM release by ELISA; assay type: cell-based
[12] = molecular target: T1, Disintegrin and metalloproteinase domain-containing protein 17; test: Inhibition of ADAM17 in human A2774 cells assessed as inhibition of constitutive sALCAM release by ELISA; assay type: cell-based
[13] = molecular target: Matrix metalloproteinase-9 (Homo sapiens, UniProt P14780); test: Inhibition of MMP9 by fluorometric assay
[14] = molecular target: T3, Interstitial collagenase (Homo sapiens, UniProt P03956); test: Inhibition of MMP1 by fluorometric assay
T3 sequence (P03956 whole entry): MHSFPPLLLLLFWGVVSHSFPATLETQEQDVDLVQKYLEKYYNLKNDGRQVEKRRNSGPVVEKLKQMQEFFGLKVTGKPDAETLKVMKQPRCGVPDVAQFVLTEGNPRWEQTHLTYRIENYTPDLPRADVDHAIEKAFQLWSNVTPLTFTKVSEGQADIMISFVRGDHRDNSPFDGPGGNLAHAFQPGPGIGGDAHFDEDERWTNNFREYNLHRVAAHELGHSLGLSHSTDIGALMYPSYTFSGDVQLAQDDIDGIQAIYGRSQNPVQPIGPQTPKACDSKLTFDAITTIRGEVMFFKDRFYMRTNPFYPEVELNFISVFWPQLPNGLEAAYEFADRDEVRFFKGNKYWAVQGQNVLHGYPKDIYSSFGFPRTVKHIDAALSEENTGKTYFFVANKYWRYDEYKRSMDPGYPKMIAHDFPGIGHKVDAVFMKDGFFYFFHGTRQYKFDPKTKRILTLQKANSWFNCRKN

[15] = molecular target: T1, Disintegrin and metalloproteinase domain-containing protein 17; test: Inhibition of ADAM17 in human A2774 cells assessed as inhibition of pervanadate-induced sALCAM release by ELISA; assay type: cell-based
[16] = tested on: MCF7; test: Cytotoxicity against human MCF7 cells after 72 hrs by MTT assay; assay type: cell-based; conditions: mcf7, 72 h; summary of the method: as §1
[17] = molecular target: T1, Disintegrin and metalloproteinase domain-containing protein 17; test: Inhibition of ADAM17 in human MDA-MB-468 cells assessed as inhibition of constitutive sALCAM release by ELISA; assay type: cell-based
[18] = molecular target: T1, Disintegrin and metalloproteinase domain-containing protein 17; test: Inhibition of ADAM17 in human MDA-MB-468 cells assessed as inhibition of pervanadate-induced sALCAM release by ELISA; assay type: cell-based
[19] = molecular target: T1, Disintegrin and metalloproteinase domain-containing protein 17; test: Inhibition of ADAM17 in human GI-CA-N cells assessed as inhibition of constitutive sALCAM release by ELISA; assay type: cell-based
[20] = molecular target: T1, Disintegrin and metalloproteinase domain-containing protein 17; test: Inhibition of ADAM17 in human MCF7 cells assessed as inhibition of EGF-induced sALCAM release by ELISA; assay type: cell-based
[21] = molecular target: T1, Disintegrin and metalloproteinase domain-containing protein 17; test: Inhibition of ADAM17 in human SKOV3 cells assessed as inhibition of EGF-induced sALCAM release by ELISA; assay type: cell-based, SK-OV-3
[22] = molecular target: T1, Disintegrin and metalloproteinase domain-containing protein 17; test: Inhibition of ADAM17 in human GI-CA-N cells assessed as inhibition of pervanadate-induced sALCAM release by ELISA; assay type: cell-based
[23] = molecular target: T1, Disintegrin and metalloproteinase domain-containing protein 17; test: Inhibition of ADAM17 in human MCF7 cells assessed as inhibition of constitutive sALCAM release by ELISA; assay type: cell-based
[24] = molecular target: T1, Disintegrin and metalloproteinase domain-containing protein 17; test: Inhibition of ADAM17 in human A2774 cells assessed as inhibition of EGF-induced sALCAM release by ELISA; assay type: cell-based
[25] = molecular target: T1, Disintegrin and metalloproteinase domain-containing protein 17; test: Inhibition of ADAM17 in human SKOV3 cells assessed as inhibition of constitutive sALCAM release by ELISA; assay type: cell-based, SK-OV-3

Sequence of 72 kDa type IV collagenase (P08253 whole entry, the tested form may be a part): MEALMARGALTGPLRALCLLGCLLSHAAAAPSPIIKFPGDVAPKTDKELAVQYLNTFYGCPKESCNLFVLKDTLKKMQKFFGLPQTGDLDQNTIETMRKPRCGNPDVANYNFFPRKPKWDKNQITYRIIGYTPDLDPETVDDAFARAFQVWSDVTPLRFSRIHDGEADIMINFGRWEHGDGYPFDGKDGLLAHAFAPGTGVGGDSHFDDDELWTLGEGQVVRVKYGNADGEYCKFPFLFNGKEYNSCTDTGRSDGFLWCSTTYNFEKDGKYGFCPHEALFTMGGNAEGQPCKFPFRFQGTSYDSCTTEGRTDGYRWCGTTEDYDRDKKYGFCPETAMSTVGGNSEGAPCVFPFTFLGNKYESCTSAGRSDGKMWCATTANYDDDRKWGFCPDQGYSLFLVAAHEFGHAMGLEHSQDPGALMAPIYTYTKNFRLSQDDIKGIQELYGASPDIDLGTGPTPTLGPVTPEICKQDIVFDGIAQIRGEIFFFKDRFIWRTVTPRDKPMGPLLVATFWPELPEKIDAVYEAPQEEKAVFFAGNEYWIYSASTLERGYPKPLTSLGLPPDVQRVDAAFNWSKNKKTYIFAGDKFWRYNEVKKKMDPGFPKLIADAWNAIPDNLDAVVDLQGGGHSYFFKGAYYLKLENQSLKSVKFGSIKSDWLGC
Sequence of Matrix metalloproteinase-9 (P14780 whole entry): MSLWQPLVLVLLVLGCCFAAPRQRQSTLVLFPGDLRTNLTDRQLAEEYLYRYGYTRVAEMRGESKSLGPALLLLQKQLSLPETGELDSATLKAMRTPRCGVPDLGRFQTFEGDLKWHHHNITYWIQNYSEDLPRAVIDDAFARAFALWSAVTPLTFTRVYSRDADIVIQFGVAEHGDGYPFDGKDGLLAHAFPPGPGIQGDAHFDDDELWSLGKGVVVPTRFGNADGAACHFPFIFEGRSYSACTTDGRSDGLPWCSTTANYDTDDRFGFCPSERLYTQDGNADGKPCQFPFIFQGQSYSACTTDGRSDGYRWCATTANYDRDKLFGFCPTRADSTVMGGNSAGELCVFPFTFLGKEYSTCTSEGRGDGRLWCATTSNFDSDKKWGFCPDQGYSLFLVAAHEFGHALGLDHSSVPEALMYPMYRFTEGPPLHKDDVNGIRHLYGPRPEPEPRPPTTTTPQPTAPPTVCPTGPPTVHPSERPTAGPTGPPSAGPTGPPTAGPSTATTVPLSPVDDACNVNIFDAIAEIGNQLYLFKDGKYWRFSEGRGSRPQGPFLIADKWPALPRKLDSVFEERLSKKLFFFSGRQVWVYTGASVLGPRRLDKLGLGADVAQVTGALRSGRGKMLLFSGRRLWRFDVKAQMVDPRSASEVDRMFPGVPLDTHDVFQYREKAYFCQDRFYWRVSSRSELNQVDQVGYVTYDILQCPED
T1 sequence (P78536 whole entry, the tested form may be a part): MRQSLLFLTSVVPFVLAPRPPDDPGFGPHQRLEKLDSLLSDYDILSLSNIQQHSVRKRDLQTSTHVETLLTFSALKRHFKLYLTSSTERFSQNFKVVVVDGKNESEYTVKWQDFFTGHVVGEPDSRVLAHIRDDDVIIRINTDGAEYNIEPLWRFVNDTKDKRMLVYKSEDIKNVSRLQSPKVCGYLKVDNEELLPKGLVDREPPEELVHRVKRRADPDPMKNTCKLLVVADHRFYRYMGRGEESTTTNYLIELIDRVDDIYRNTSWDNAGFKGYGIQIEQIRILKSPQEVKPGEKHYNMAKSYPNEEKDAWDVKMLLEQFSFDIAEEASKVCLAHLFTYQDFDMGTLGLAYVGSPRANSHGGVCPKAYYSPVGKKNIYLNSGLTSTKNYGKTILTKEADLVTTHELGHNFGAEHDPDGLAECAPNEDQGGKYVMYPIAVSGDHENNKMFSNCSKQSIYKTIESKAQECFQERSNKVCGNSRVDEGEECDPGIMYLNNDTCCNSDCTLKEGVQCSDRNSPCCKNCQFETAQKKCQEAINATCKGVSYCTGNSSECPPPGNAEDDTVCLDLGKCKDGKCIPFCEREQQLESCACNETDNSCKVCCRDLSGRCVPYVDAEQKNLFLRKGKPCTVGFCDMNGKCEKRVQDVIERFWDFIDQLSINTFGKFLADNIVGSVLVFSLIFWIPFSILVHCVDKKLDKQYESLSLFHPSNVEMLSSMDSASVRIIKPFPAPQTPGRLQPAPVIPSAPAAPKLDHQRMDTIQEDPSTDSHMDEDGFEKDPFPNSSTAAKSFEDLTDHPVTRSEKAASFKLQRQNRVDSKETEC

SMILES | IC50 [4] [µM] | IC50 [5] [µM] | IC50 [6] [µM] | IC50 [13] [µM] | IC50 [14] [µM] | inhibition [2] [%] | also measured
CC(C)CN(CC(=O)NO)S(=O)(=O)c1ccc(-c2ccccc2)cc1 | – | – | 53 | – | – | 14 | –
O=C(CNS(=O)(=O)c1ccc(Br)cc1)NO | 0.36 | 0.04 | 3.9 | 0.29 | 0.27 | 13 | –
CC(=O)NCC[C@@H](NS(=O)(=O)c1ccc(Br)cc1)C(=O)NO | 0.3 | 0.19 | 0.11 | 0.19 | 1.5 | – | IC50 [3]: 2.3 µM
COc1ccc(S(=O)(=O)N(CC(=O)NO)OC(C)C)cc1 | 9.5 | 5 | 180 | 4.1 | 110 | 0 | –
CC#CCOc1ccc(S(=O)(=O)N(CC(C)C)[C@H](CCN2C(=O)c3ccccc3C2=O)C(=O)NO)cc1 | 0.029 | 0.021 | 0.059 | 0.013 | 0.4 | – | IC50 [3]: 2 µM
COc1ccc(S(=O)(=O)N(OC(C)C)[C@@H](C(=O)NO)C(C)C)cc1 | 0.24 | 0.19 | 10 | 0.17 | 1.1 | 0 | –
CC(=O)NCC[C@@H](NS(=O)(=O)c1ccc(-c2ccccc2)cc1)C(=O)NO | 0.034 | 0.0007 | 0.3 | 0.0086 | 0.196 | – | –
COc1ccc(S(=O)(=O)N(Cc2cccnc2)[C@@H](C(=O)NO)C(C)C)cc1.Cl [CGS-27023A] | – | – | 0.16 | – | – | 33 | Activity [1]: Not Active; IC50 [3]: 0.89 µM; IC50 [7]: 0.75 µM; Activity [8]: Not Active; Activity [9]: Not Active; Activity [10]: Not Active; IC50 [11]: 0.75 µM; IC50 [12]: 18 µM; IC50 [15]: 0.38 µM; Activity [16]: Not Active; IC50 [17]: 1.4 µM; IC50 [18]: 10 µM; IC50 [19]: 4.4 µM; IC50 [20]: 3 µM; IC50 [21]: 0.11 µM; IC50 [25]: 13 µM; IC50 [22]: 1.1 µM; IC50 [23]: 6.9 µM; IC50 [24]: 3.2 µM
CC(C)ON(CC(=O)NO)S(=O)(=O)c1ccc(-c2ccccc2)cc1 | – | – | 120 | – | – | 0 | –
O=C(NO)[C@@H](CCN1C(=O)c2ccccc2C1=O)NS(=O)(=O)c1ccc(Br)cc1 | 0.0009 | 0.0015 | 0.21 | 0.0011 | 0.004 | – | –
O=C(CNS(=O)(=O)c1ccc(-c2ccccc2)cc1)NO | – | – | 2.4 | – | – | 35 | –

Continued, in another order:

IC50 [4] [µM] | IC50 [5] [µM] | IC50 [6] [µM] | IC50 [13] [µM] | IC50 [14] [µM] | inhibition [2] [%] | SMILES | also measured
0.21 | 0.017 | 0.0016 | 0.046 | 1.1 | – | CC#CCOc1ccc(S(=O)(=O)N[C@H](CCNC(=O)OCc2ccccc2)C(=O)NO)cc1 | Activity [1]: Not Active; IC50 [2]: 0.011 µM; IC50 [3]: 0.24 µM; IC50 [7]: 0.053 µM; Activity [8]: Not Active; Activity [9]: Not Active; Activity [10]: Not Active; IC50 [11]: 0.11 µM; IC50 [12]: 0.26 µM; IC50 [15]: 0.011 µM; Activity [16]: Not Active; IC50 [17]: 0.42 µM; IC50 [18]: 1.1 µM; IC50 [19]: 0.09 µM; IC50 [20]: 0.42 µM; IC50 [21]: 0.0032 µM; IC50 [22]: 0.5 µM; IC50 [23]: 1.6 µM; IC50 [24]: 0.89 µM
0.0043 | 0.0042 | 0.0007 | 0.0035 | 0.35 | – | CC#CCOc1ccc(S(=O)(=O)N[C@H](CCN2C(=O)c3ccccc3C2=O)C(=O)NO)cc1 | Activity [1]: Not Active; IC50 [2]: 0.015 µM; IC50 [3]: 0.19 µM; IC50 [7]: 0.051 µM; Activity [8]: Not Active; Activity [9]: Not Active; Activity [10]: Not Active; IC50 [11]: 0.28 µM; IC50 [12]: 1.1 µM; IC50 [15]: 0.015 µM; Activity [16]: Not Active; IC50 [17]: 1.7 µM; IC50 [18]: 0.8 µM; IC50 [19]: 0.097 µM; IC50 [20]: 0.76 µM; IC50 [21]: 0.0043 µM; IC50 [25]: 2.6 µM; IC50 [22]: 0.073 µM; IC50 [23]: 1.4 µM; IC50 [24]: 0.55 µM
1.8 | 0.39 | 44 | 0.43 | 5 | – | O=C(NO)[C@@H](CCN1C(=O)c2ccccc2C1=O)NS(=O)(=O)c1ccc(-c2ccccc2C(F)(F)F)cc1 | –
0.013 | 0.013 | 2.3 | 0.0048 | – | 26 | COc1ccc(S(=O)(=O)N(CC(=O)NO)CC(C)C)cc1 | –
0.21 | – | – | – | – | 32 | COc1ccc(S(=O)(=O)NCC(=O)NO)cc1 | –
0.016 | 0.029 | 1.1 | 0.0072 | 0.056 | 9 | COc1ccc(S(=O)(=O)N(CC(C)C)[C@@H](C(=O)NO)C(C)C)cc1 | –
